Laboratory results from ChEMBL document CHEMBL1126011 (J Med Chem, 1992).

Each compound was assayed against Sodium-dependent dopamine transporter (Rattus norvegicus, UniProt P23977) (assay: Inhibition of [3H]3-beta-(p-fluorophenyl)tropane-2beta-carboxylic acid methyl ester binding to Dopamine transporter in rat striatal membranes.).
Assay type: cell membranes, Membrane
Outline: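 Male Sprague-Dawley rat (250-350 g) striata, frozen at -70 °C, homogenized in 10 mM phosphate buffer pH 7.4 with 0.32 M sucrose; 40000g pellet washed, resuspended at 1.0 mg/mL tissue. 0.5 nM [3H]-23 incubated 2 h on ice; filtration onto polyethylenimine-soaked GF/B filters, scintillation counting. IC50 from 10-12-point competition curves, 3-4 assays.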

Chain of Sodium-dependent dopamine transporter (P23977 whole entry): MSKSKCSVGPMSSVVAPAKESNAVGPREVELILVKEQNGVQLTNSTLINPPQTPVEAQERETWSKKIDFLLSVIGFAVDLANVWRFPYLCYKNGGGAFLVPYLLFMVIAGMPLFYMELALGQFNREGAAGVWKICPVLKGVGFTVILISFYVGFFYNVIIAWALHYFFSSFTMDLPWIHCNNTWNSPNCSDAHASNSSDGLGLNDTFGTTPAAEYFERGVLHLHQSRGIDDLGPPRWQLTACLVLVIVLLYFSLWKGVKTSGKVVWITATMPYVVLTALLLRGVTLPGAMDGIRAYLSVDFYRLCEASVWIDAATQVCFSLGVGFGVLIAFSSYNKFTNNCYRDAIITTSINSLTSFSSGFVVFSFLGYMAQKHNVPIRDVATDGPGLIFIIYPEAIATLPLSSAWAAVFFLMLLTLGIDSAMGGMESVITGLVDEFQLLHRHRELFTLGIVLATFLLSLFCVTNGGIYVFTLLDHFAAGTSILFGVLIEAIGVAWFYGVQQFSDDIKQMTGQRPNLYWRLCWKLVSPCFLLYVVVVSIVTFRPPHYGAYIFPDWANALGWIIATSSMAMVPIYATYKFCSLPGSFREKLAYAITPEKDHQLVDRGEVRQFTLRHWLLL

Row | SMILES | IC50
1 | CN1[C@@H]2CC[C@H]1C[C@H](OC(=O)c1ccccc1)C2 | 5180 nM
2 | CN1C2CC[C@@H]1C[C@H](OC(=O)c1ccccc1)C2C(=O)OCCc1ccccc1 (stereo partly drawn) | 248 nM
3 | CN1C2CC[C@@H]1C[C@H](OC(=O)c1ccccc1)C2C(=O)OCCCc1ccccc1 (stereo partly drawn) | 139 nM
4 | CCCOC(=O)C1C2CC[C@H](C[C@@H]1OC(=O)c1ccccc1)N2C (stereo partly drawn) | 191 nM
5 | CN1C2CC[C@@H]1C[C@H](OC(=O)c1ccccc1)C2C(=O)OCc1ccccc1 (stereo partly drawn) | 257 nM
6 | CCOC(=O)C1C2CC[C@H](C[C@@H]1OC(=O)c1ccccc1)N2C (stereo partly drawn) | 130 nM
7 | CN1C2CC[C@@H]1C[C@H](OC(=O)c1ccccc1)C2CO (stereo partly drawn) | 561 nM
8 | CN1C2CC[C@@H]1C[C@H](OC(=O)c1ccccc1)C2C(=O)Oc1ccccc1 (stereo partly drawn) | 112 nM
9 | CN1C2CC[C@@H]1C[C@H](OC(=O)c1ccccc1)C2C(=O)OCCc1ccc(N)cc1 (stereo partly drawn) | 72 nM
10 | CCOC(=O)CCC(=O)Nc1ccc(CCOC(=O)C2C3CC[C@H](C[C@@H]2OC(=O)c2ccccc2)N3C)cc1 (stereo partly drawn) | 86 nM
11 | CN1C2CC[C@@H]1C[C@H](OC(=O)c1ccccc1)C2C(=O)OCCc1ccc([N+](=O)[O-])cc1 (stereo partly drawn) | 601 nM
12 | CN1C2CC[C@@H]1C[C@H](OC(=O)c1ccccc1)C2C(=O)OCCc1ccc(Cl)cc1 (stereo partly drawn) | 271 nM
13 | CC(=O)OCC1C2CC[C@H](C[C@@H]1OC(=O)c1ccccc1)N2C (stereo partly drawn) | 272 nM
14 | CN1C2CC[C@@H]1C[C@H](OC(=O)c1ccccc1)C2C(=O)OCCc1ccc(N=C=S)cc1 (stereo partly drawn) | 196 nM
15 | CN1C2CC[C@@H]1C[C@H](OC(=O)c1ccccc1)C2C(=O)OCCc1ccc(NC(=O)CBr)cc1 (stereo partly drawn) | 61 nM
16 | CNC(=O)C1C2CC[C@H](C[C@@H]1OC(=O)c1ccccc1)N2C (stereo partly drawn) | 3180 nM
17 | CN1C2CC[C@@H]1C[C@H](OC(=O)c1ccccc1)C2C(=O)OCCc1ccc(N=[N+]=[N-])cc1 (stereo partly drawn) | 227 nM
18 | CN1C2CC[C@@H]1C[C@H](OC(=O)c1ccccc1)C2C(=O)OC/C=C/c1ccccc1 (stereo partly drawn) | 371 nM
